# Measured values from ChEMBL document CHEMBL4196210, “Depsipeptides Featuring a Neutral P1 Are Potent Inhibitors of Kallikrein-Related Peptidase 6 with On-Target Cellular Activity” (J Med Chem, 2018).
# The source made the active and inactive calls. The calls are words filed in the database; no cut-off is given here.
# Legend:
# Kallikrein-7 [1] = target: T1, Kallikrein-7 (Homo sapiens, UniProt P49862); assay: Inhibition of KLK7 (unknown origin) expressed in Pichia pastoris pre-incubated for 10 mins before Leu-Leu-Val-Tyr-AMC substrate addition and measured after 30 mins by fluorescence based assay
# Method in brief: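 KLK7 at 33 nM final in 100 mM phosphate, 0.01% Tween-20, pH 8.5, with inhibitor (1:3 dilutions) or 2% DMSO for 10 min at rt. Reaction started with Leu-Leu-Val-Tyr-AMC at 500 µM final. Fluorescence (ex 380/em 460) read every 60 s for 30 min. Triplicates.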
# Target sequence in this assay (P49862 whole entry): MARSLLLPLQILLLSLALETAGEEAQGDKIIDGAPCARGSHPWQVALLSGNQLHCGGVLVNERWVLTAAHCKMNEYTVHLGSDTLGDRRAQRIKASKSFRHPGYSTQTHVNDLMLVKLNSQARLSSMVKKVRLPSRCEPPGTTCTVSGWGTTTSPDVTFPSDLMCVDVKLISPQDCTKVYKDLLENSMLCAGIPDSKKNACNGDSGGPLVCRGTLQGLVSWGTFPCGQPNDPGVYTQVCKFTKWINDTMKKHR
# Trypsin [2] = target: T2, Trypsin (Homo sapiens, UniProt P07477+P07478+P35030); assay: Binding affinity to recombinant trypsin (unknown origin) at 50 uM pre-incubated with conditioned medium for 30 mins by activity-based probe based in-gel fluorescence assay; format: protein assay
# CAL-27 [3] = assay: Effect on EMT switch in human CAL27 cells at 100 to 500 nM incubated for 48 hrs; format: ADME, cell-based; conditions: cal-27, 48 h, 0.5 µM
# Kallikrein-14 = target: T3, Kallikrein-14 (Homo sapiens, UniProt Q9P0G3); assay: Inhibition of KLK14 (unknown origin) expressed in Pichia pastoris pre-incubated for 10 mins before Boc-ValProArg-AMC substrate addition and measured after 30 mins by fluorescence based assay
# T3 sequence (Q9P0G3 whole entry): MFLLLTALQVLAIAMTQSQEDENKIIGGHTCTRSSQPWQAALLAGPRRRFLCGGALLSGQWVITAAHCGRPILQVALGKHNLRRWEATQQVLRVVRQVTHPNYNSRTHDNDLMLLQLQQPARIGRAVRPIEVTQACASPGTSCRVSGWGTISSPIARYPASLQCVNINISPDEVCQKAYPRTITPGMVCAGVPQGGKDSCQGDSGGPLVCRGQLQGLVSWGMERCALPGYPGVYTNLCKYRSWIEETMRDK
# Trypsin [4] = target: T2, Trypsin; assay: Inhibition of trypsin (unknown origin) pre-incubated for 30 mins before N-Boc-FSR-AMC substrate addition and measured after 30 mins; format: protein assay
# CAL-27 [5] = assay: Effect on cell proliferation of human CAL27 cells at 100 to 500 nM incubated for 48 hrs by BrdU incorporation assay; format: ADME, cell-based; conditions: cal-27, 48 h, 0.5 µM
# Detroit 562 [6] = assay: Effect on EMT switch in human Detroit 562 cells at 100 to 500 nM incubated for 48 hrs; format: ADME, cell-based; conditions: detroit 562, 48 h, 0.5 µM
# Kallikrein-4 [7] = target: T4, Kallikrein-4 (Homo sapiens, UniProt Q9Y5K2); assay: Inhibition of N-terminal FLAG-tagged and C-terminal His tagged pro-KLK4 (unknown origin) expressed in Escherichia coli in presence of thermolysin pre-incubated for 10 mins before Boc-FSR-AMC substrate addition and measured after 20 mins by fluorescence based assay
# T4 sequence (Q9Y5K2 whole entry): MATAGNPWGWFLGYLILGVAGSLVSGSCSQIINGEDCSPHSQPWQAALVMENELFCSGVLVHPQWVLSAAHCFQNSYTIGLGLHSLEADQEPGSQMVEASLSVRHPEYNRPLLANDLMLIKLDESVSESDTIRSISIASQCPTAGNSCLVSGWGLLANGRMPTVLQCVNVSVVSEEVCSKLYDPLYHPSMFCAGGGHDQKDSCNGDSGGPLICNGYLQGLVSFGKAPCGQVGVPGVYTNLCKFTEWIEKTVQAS
# [8] = target: Kallikrein-5 (Homo sapiens) (UniProt Q9Y337); assay: Binding affinity to KLK5 in human VCAP cells conditioned medium at 50 uM pre-incubated for 30 mins by activity-based probe based in-gel fluorescence assay; format: cell-based
# [9] = Stability in DMEM supplemented with 10% (v/v) fetal bovine serum at 10 uM at 37 degC assessed as half life by HPLC-MS method; format: physicochemical; conditions: cattle, DMEM with 10% (v/v) fetal bovine serum
# Method in brief: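 Compound at 10 µM (0.2% DMSO) in DMEM with 10% FBS, 2 mM L-glutamine and 1% penicillin/streptomycin, plus 10 µM triazole internal standard, held at 37 °C. Sampled hourly to 10 h, then at 24 h, by HPLC-MS in SIM mode for parent and hydrolysis product.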
# Kallikrein-13 = target: T5, Kallikrein-13 (Homo sapiens, UniProt Q9UKR3); assay: Inhibition of KLK13 (unknown origin) expressed in Pichia pastoris pre-incubated for 10 mins before Boc-ValProArg-AMC substrate addition and measured after 30 mins by fluorescence based assay
# T5 sequence (Q9UKR3 whole entry): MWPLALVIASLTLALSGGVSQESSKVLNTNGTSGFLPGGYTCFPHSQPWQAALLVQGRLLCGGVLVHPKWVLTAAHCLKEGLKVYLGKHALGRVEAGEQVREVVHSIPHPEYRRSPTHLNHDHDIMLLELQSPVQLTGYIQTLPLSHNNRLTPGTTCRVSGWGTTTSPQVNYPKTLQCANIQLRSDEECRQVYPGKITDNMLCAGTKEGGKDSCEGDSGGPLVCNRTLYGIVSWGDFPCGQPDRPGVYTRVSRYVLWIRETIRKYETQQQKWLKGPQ
# Kallikrein-8 = target: T6, Kallikrein-8 (Homo sapiens, UniProt O60259); assay: Inhibition of KLK8 (unknown origin) expressed in Pichia pastoris pre-incubated for 10 mins before Boc-ValProArg-AMC substrate addition and measured after 30 mins by fluorescence based assay
# T6 sequence (O60259 whole entry): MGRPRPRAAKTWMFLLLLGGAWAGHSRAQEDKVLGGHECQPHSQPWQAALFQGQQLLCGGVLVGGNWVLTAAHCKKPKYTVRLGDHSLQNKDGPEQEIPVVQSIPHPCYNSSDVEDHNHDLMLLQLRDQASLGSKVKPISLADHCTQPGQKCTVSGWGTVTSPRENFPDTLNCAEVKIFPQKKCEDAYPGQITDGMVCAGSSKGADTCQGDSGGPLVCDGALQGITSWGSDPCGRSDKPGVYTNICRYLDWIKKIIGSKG
# Kallikrein-5 = target: T7, Kallikrein-5 (Homo sapiens, UniProt Q9Y337); assay: Inhibition of KLK5 (unknown origin) expressed in Pichia pastoris pre-incubated for 10 mins before Boc-ValProArg-AMC substrate addition and measured after 30 mins by fluorescence based assay
# T7 sequence (Q9Y337 whole entry): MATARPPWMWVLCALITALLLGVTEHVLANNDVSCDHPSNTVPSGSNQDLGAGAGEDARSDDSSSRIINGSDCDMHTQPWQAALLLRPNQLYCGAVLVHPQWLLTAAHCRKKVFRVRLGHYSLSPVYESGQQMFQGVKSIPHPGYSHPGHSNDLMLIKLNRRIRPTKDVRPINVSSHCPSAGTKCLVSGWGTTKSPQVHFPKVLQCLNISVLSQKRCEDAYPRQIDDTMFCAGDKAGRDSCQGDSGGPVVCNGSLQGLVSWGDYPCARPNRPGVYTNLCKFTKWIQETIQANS
# Detroit 562 [10] = assay: Effect on cell proliferation of human Detroit 562 cells at 100 to 500 nM incubated for 48 hrs by BrdU incorporation assay; format: ADME, cell-based; conditions: detroit 562, 48 h, 0.5 µM
# Kallikrein-7 [11] = target: T1, Kallikrein-7; assay: Binding affinity to recombinant KLK7 (unknown origin) at 50 uM pre-incubated with conditioned medium for 30 mins by activity-based probe based in-gel fluorescence assay
# Target sequence in this assay (P49862 30-253 limits assumed): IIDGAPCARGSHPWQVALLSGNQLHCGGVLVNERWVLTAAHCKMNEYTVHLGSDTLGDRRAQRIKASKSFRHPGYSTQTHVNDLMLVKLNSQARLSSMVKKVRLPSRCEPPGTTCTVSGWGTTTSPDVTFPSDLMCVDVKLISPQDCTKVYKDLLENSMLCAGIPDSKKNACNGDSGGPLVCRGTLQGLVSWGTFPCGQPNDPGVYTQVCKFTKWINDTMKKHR
# [12] = target: T8, Prostate-specific antigen (Homo sapiens) (UniProt P07288); assay: Binding affinity to KLK3 in human LNCAP cells conditioned medium at 50 uM pre-incubated for 30 mins by activity-based probe based in-gel fluorescence assay; format: cell-based
# T8 sequence (whole entry): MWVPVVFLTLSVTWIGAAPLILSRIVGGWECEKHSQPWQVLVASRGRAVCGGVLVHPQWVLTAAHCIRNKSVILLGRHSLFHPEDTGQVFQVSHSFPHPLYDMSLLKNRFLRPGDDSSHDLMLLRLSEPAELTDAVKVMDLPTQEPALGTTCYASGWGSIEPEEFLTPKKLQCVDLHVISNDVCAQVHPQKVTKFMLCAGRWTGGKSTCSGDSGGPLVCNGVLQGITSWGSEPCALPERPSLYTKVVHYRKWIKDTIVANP
# Kallikrein-4 [13] = target: T4, Kallikrein-4; assay: Binding affinity to recombinant KLK4 (unknown origin) at 50 uM pre-incubated with conditioned medium for 30 mins by activity-based probe based in-gel fluorescence assay
smiles,measurement,setting,value
Cc1nn(-c2ccccc2)c(C)c1NC(=O)COC(=O)Cc1c(C)[nH]c2ccccc12,IC50,Kallikrein-7 [1],73 µM
same,Activity,Trypsin [2],inactive
same,Activity,CAL-27 [3],Non-Toxic
same,IC50,Kallikrein-14,10.3 µM
same,IC50,Trypsin [4],21 µM
same,Activity,CAL-27 [5],Non-Toxic
same,Activity,Detroit 562 [6],Non-Toxic
same,IC50,Kallikrein-4 [7],> 200 µM
same,Activity,[8],inactive
same,half-life at 10 µM,[9],4.22 h
same,IC50,Kallikrein-13,> 10 µM
same,IC50,Kallikrein-8,> 10 µM
same,IC50,Kallikrein-5,1.1 µM
same,Activity,Detroit 562 [10],Non-Toxic
same,Activity,Kallikrein-7 [11],inactive
same,Activity,[12],inactive
same,Activity,Kallikrein-4 [13],inactive
